24 compounds from ChEMBL document CHEMBL1136886, “Optimization of benzimidazole series as opioid receptor-like 1 (ORL1) antagonists: SAR study directed toward improvement of selectivity over hERG activity” (Bioorg Med Chem Lett, 2009) can be followed below.

Each structure is given as a SMILES string. A value given as a limit tells only on which side of the number the result lay.

Data set [1] concerns the target T1, Nociceptin receptor (Homo sapiens, UniProt P41146). Description: Displacement of [125I]Tyr14-NC/OFQ from human ORL1 receptor. An outline of the steps: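 Membrane fractions of CHO cells expressing human ORL1; binding affinity from displacement of radioligand [125I]Tyr14-NC/OFQ.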
A general note: Displacement assays read how much labelled ligand stays bound in the presence of the test substance.

Data set [2] concerns the target T1, Nociceptin receptor. In words: Antagonist activity at ORL1 receptor expressed in CHO cells assessed as inhibition of NC/OFQ-stimulated [35S]GTPgammaS binding. The class given is functional, cell-based. An outline of the steps: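 Membrane fractions of CHO cells expressing ORL1 used; functional activity measured by [35S]GTPγS binding to G proteins.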
For data set [3], the target named is Voltage-gated inwardly rectifying potassium channel KCNH2 (Homo sapiens, UniProt Q12809). In words: Displacement of [35S]MK499 from human ERG expressed in HEK293 cells.
Data set [4] can be described thus: Lipophilicity, log D at pH 7.4 by shake-flask method. The class given is physicochemical. To be noted: buffer.
The target of data set [5] is Kappa-type opioid receptor (Homo sapiens, UniProt P41145). Description: Displacement of [3H]U69593 from human cloned kappa opioid receptor expressed in CHO cells. The class given is cell-based.
Data set [6] concerns the target Mu-type opioid receptor (Homo sapiens, UniProt P35372). In words: Displacement of [3H]diprenorphin from human cloned mu opioid receptor expressed in CHO cells. The class given is cell-based.

T1 sequence (P41146 whole entry): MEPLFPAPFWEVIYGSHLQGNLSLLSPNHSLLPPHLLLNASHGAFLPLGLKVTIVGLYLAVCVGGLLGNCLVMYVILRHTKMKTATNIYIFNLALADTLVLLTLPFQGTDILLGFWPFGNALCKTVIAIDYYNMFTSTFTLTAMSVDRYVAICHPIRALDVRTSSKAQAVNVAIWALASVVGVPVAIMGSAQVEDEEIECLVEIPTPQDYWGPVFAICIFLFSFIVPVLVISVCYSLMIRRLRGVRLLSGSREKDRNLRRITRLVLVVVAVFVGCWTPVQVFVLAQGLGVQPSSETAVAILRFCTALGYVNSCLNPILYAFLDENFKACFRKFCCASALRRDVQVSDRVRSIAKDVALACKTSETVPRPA
Chain of Voltage-gated inwardly rectifying potassium channel KCNH2 (Q12809 whole entry): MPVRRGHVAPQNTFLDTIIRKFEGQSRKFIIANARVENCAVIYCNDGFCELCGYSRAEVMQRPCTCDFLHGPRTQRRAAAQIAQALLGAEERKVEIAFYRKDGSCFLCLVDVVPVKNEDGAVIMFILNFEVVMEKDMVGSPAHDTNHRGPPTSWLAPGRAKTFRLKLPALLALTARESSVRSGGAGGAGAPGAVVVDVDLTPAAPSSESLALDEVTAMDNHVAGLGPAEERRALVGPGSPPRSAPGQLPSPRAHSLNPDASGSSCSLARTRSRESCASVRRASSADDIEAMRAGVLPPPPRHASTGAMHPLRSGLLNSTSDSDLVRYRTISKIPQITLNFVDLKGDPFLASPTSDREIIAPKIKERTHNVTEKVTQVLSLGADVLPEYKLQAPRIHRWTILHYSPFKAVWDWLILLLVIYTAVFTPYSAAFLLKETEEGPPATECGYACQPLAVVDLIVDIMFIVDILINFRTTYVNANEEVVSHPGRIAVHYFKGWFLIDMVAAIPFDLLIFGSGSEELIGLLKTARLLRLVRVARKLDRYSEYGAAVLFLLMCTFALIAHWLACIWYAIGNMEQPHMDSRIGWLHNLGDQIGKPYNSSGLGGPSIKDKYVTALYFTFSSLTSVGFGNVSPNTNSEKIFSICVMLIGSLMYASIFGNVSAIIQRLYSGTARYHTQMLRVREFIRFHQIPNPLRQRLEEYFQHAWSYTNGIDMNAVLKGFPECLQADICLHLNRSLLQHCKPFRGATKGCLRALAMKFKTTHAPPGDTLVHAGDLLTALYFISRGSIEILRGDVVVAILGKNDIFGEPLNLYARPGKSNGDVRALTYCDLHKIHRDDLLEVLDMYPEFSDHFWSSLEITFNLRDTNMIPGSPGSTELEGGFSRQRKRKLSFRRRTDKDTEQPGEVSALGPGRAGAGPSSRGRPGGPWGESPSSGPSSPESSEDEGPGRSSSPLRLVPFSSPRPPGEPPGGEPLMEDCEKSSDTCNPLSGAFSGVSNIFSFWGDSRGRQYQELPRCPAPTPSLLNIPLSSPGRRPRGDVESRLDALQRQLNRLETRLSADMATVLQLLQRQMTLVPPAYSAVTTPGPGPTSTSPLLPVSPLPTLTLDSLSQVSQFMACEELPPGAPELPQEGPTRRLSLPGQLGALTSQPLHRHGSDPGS
Chain of Mu-type opioid receptor (P35372 whole entry): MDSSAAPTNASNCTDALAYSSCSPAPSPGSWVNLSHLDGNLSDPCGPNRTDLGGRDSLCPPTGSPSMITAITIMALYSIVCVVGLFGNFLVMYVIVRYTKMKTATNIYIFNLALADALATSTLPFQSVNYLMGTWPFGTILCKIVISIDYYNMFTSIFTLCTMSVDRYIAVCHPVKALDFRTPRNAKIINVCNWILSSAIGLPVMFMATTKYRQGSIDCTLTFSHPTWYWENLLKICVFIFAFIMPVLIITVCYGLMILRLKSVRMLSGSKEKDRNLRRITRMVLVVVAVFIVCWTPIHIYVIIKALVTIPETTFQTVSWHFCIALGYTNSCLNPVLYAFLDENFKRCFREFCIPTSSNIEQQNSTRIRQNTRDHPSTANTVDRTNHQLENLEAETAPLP
Chain of Kappa-type opioid receptor (P41145 whole entry): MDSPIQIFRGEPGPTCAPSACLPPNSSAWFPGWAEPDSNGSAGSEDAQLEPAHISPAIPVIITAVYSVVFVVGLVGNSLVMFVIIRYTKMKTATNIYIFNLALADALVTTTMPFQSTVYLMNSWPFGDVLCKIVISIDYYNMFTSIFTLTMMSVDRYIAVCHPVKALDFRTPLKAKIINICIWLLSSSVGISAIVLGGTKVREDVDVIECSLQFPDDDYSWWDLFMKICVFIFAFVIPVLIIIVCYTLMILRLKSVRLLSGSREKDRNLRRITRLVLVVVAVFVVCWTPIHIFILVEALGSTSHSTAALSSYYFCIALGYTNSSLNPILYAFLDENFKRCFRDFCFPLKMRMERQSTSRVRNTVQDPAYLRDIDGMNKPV

Take `CCN1CCN(c2cc3[nH]c(S[C@]4(C)CC[C@@H](c5nnc(C)o5)CC4)nc3cc2Cl)CC1`: the IC50 worked out at 1.8 nM in data set [1] and 7.1 nM in data set [2].

Consider `CC(=O)CN1CCN(c2cc3[nH]c(SC(C)(C)C)nc3cc2Cl)C(C)C1` (racemic), for which the figures for the 50% inhibitory concentration (IC50) in data set [3] and in data set [2] were more than 10000 nM and 41 nM, respectively.

On to `CCN1CCN(c2cc3[nH]c(S[C@]4(C)CC[C@@H](S(C)(=O)=O)CC4)nc3cc2Cl)CC1`, for which the values for the half-maximal inhibitory concentration (IC50) in data set [3], in data set [1] and in data set [2] were more than 10000 nM, 6.9 nM and 4 nM, respectively.

As to `CCN1CCN(c2cc3[nH]c(SC(C)(C)C)nc3cc2Cl)CC1`, the 50% inhibitory concentration (IC50) in data set [1] was determined as 22 nM.

As to `CCN1CCN(c2cc3[nH]c(S[C@]4(C)CC[C@@H](N5CCCC5=O)CC4)nc3cc2Cl)CC1`, the 50% inhibitory concentration (IC50) in data set [3] was more than 10000 nM; in data set [1] it was 1.4 nM; in data set [2] it was 0.55 nM. The same compound gave a log distribution coefficient (logD) in data set [4] of 2.9.

In the case of `CCN1CCN(c2cc3[nH]c(S[C@]4(C)CC[C@@H](c5nc(C)no5)CC4)nc3cc2Cl)CC1`, the figures for the IC50 in data set [1] and in data set [2] were 1.7 nM and 0.91 nM, respectively. In data set [4], this compound returned a log distribution coefficient (logD) of 3.8.

For the compound `C[C@@H]1CN(CCC#N)CCN1c1cc2[nH]c(SC(C)(C)C)nc2cc1Cl`, the 50% inhibitory concentration (IC50) in data set [3] is more than 10000 nM; in data set [1], 27 nM; in data set [2], 6.4 nM.

On to `CCN1CCN(c2cc3[nH]c(S[C@]4(C)CC[C@@H](NS(C)(=O)=O)CC4)nc3cc2Cl)CC1`, for which the half-inhibitory concentration (IC50) in data set [3] was more than 10000 nM; in data set [1] it was 2.1 nM; in data set [2] it was 1.8 nM. The logD in data set [4] was determined as 2.5.

Consider `CCN1CCN(c2cc3[nH]c(S[C@]4(C)CC[C@@H](NC(=O)OC)CC4)nc3cc2Cl)CC1`, for which the half-maximal inhibitory concentration (IC50) in data set [3] is 3500 nM; in data set [1], 2.4 nM; in data set [2] it was 0.72 nM. The compound further registered a log distribution coefficient (logD) in data set [4] of 3.4.

Regarding `CCN1CCN(c2cc3[nH]c(S[C@]4(C)CC[C@@H](c5nnn(C)n5)CC4)nc3cc2Cl)CC1`, the half-inhibitory concentration (IC50) in data set [1] amounted to 2.2 nM; in data set [2], 0.9 nM. This compound registered a logD in data set [4] of 3.1.

The compound `C[C@@H]1CN(CC(F)(F)F)CCN1c1cc2[nH]c(SC(C)(C)C)nc2cc1Cl` had an IC50 in data set [1] of 630 nM.

For `C[C@@H]1CN(CCO)CCN1c1cc2[nH]c(SC(C)(C)C)nc2cc1Cl`, the IC50 in data set [3] stood at 1600 nM.

Consider `CCN1CCN(c2cc3[nH]c(SC(C)(C)CCNC(=O)OC)nc3cc2Cl)CC1`, for which the 50% inhibitory concentration (IC50) in data set [1] is 21 nM; in data set [2], 8.6 nM.

For the compound `CCOC(=O)N1CCC(C)(Sc2nc3cc(Cl)c(N4CCN(CC)CC4)cc3[nH]2)CC1`, the IC50 is 4.3 nM in data set [1] and 1.1 nM in data set [2].

For `CCN1CCN(c2cc3[nH]c(S[C@]4(C)CC[C@@H](NC(C)=O)CC4)nc3cc2Cl)CC1`, the IC50 was more than 10000 nM in data set [3], 1.9 nM in data set [1] and 1.1 nM in data set [2]. In data set [4], this compound had a logD of 2.5.

On to `CCN1CCN(c2cc3[nH]c(SC4(C)CCC(NC(=O)OC)C4)nc3cc2Cl)CC1` (racemic), for which, in data set [2], the IC50 was 46 nM.

`CCN1CCN(c2cc3[nH]c(S[C@]4(C)CC[C@@H](C(=O)NC)CC4)nc3cc2Cl)CC1`: the results for the IC50 in data set [3], in data set [1] and in data set [2] were more than 10000 nM, 1 nM and 1.1 nM, respectively.

`CCN1CCN(c2cc3[nH]c(SC(C)(C)C)nc3cc2Cl)[C@H](C)C1`: the 50% inhibitory concentration (IC50) in data set [3] is 990 nM; in data set [1] it was 9.2 nM; in data set [2], 2.9 nM.

With `C[C@@H]1CN(CC#N)CCN1c1cc2[nH]c(SC(C)(C)C)nc2cc1Cl`, the IC50 in data set [1] was found to be 61 nM.

With `CCN1CCN(c2cc3[nH]c(S[C@]4(C)CC[C@@H](c5nnco5)CC4)nc3cc2Cl)CC1`, the 50% inhibitory concentration (IC50) is 1.1 nM in data set [1] and 0.59 nM in data set [2].

Take `CCN1CCN(c2cc3[nH]c(S[C@]4(C)CC[C@H](NC(=O)OC)CC4)nc3cc2Cl)CC1`: the concentration for half-maximal inhibition (IC50) in data set [3] was determined as 1500 nM; in data set [1] it was 9.5 nM; in data set [2] it was 2.1 nM.

With `CCN1CCN(c2cc3[nH]c(S[C@]4(C)CC[C@@H](N(C)C(C)=O)CC4)nc3cc2Cl)CC1`, the IC50 was 160 nM in data set [5], 0.81 nM in data set [1], 840 nM in data set [6] and 1.3 nM in data set [2]. Moreover, the logD in data set [4] was 2.7.

`CCN1CCN(c2cc3[nH]c(S[C@]4(C)CC[C@@H](c5nnnn5C)CC4)nc3cc2Cl)CC1`: the concentration for half-maximal inhibition (IC50) came out at 7.4 nM in data set [1] and 3.7 nM in data set [2]. In addition, the logD in data set [4] turned out to be 2.3.

For `C[C@@H]1CN(CC(F)F)CCN1c1cc2[nH]c(SC(C)(C)C)nc2cc1Cl`, the IC50 is more than 10000 nM in data set [3] and 23 nM in data set [1].

In general, IC50 refers to the concentration at which inhibition is half-maximal. Usually logD stands for the decadic logarithm of the distribution of all forms, ionised or not, between an organic phase and buffer at a given pH. A high value points to higher lipophilicity.
